Source: ChEMBL document CHEMBL1139371, “Total synthesis and biological evaluation of tubulysin U, tubulysin V, and their analogues” (J Med Chem, 2009)

Legend:
[1] = tested on: 1A9; assay: Antiproliferative activity against human 1A9 cells after 4 days by SRB assay; type: functional, cell-based; details: 1A9, 96 h
Procedure, shortened: (§1)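 Compounds were tested as HCl salts and dosed from DMSO. Cells were 1A9 ovarian and MCF-7 breast cancer lines. IC50 is the mean of two independent determinations.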

[2] = tested on: MCF7; assay: Antiproliferative activity against human MCF7 cells after 4 days by SRB assay; type: functional, cell-based; details: MCF7, 96 h; procedure, shortened: as §1
[3] = Inhibition of tubulin polymerization
[4] = Anticancer activity against human KBV1 cells expressing P-gp; type: functional, cell-based; details: KB-V1

SMILES	IC50 [1] [µM]	IC50 [2] [µM]	IC50 [3] [µM]	IC50 [4] [µM]
CC[C@H](C)[C@H](NC(=O)[C@@H](C)N(C)C)C(=O)N[C@H](CC(=O)c1nc(C(=O)N[C@@H](Cc2ccccc2)CC(C)(C)C(=O)O)cs1)C(C)C	14.2	12.2	8.5	
CC[C@H](C)[C@H](NC(=O)[C@@H](C)N(C)C)C(=O)N[C@H](CC(=O)c1nc(C(=O)N[C@@H](Cc2ccccc2)C[C@H](C)C(=O)O)cs1)C(C)C	> 50		3.6	
CC[C@H](C)[C@H](NC(=O)[C@H]1CCCCN1C)C(=O)N[C@H](C[C@H](O)c1nc(C(=O)N[C@@H](Cc2ccccc2)C[C@H](C)C(=O)O)cs1)C(C)C	5.1	8.1	1.3	
CC[C@H](C)[C@H](NC(=O)[C@@H](C)N(C)C)C(=O)NC(CC(=O)c1nc(C(=O)N[C@H](CCC(=O)O)Cc2ccccc2)cs1)C(C)C (single isomer, unassigned)	0.3	0.17	12.5	
CN[C@H](C(=O)N[C@H](C(=O)N(C)[C@H](/C=C(\C)C(=O)O)C(C)C)C(C)(C)C)C(C)(C)c1ccccc1 [TALTOBULIN]	0.0002	0.00015	0.7	
CC[C@H](C)[C@H](NC(=O)[C@H]1CCCCN1C)C(=O)N(COC(=O)CC(C)C)[C@H](C[C@@H](OC(C)=O)c1nc(C(=O)N[C@@H](Cc2ccccc2)C[C@H](C)C(=O)O)cs1)C(C)C [TUBULYSIN D]				0.00031
CC[C@H](C)[C@H](NC(=O)[C@H]1CCCCN1C)C(=O)N[C@H](C[C@@H](OC(C)=O)c1nc(C(=O)N[C@@H](Cc2ccccc2)C[C@H](C)C(=O)O)cs1)C(C)C [TUBULYSIN U]	0.00065	0.0004	1.9	
CC[C@H](C)[C@H](NC(=O)[C@H]1CCCCN1C)C(=O)N[C@H](C[C@@H](O)c1nc(C(=O)N[C@@H](Cc2ccccc2)C[C@H](C)C(=O)O)cs1)C(C)C [TUBULYSIN V]	0.12	0.24	1.1	
